# Measured values gathered from unrelated publications.
# Compare with care: the assays were run in different laboratories.
# CNR1: Cannabinoid receptor 1 (CNR1, Homo sapiens, UniProt P21554)
# PFF0160c: Dihydroorotate dehydrogenase (quinone), mitochondrial (PFF0160c, Plasmodium falciparum, UniProt Q08210)
# OPRK1: Kappa-type opioid receptor (OPRK1, Homo sapiens, UniProt P41145)
SMILES,target,test,setting,quantity,value
CCCCCn1c(O)c(N=NC(=O)c2ccccc2)c2ccccc21,CNR1,"ligand displacement, radioligand",cell membranes,Ki,1560 nM
Cn1nc2c(=O)n(C3CC3)cnc2c1[C@](O)(c1cnc(C(F)(F)F)c(Cl)c1)C1CC1,PFF0160c,"enzyme activity, inhibitor",,IC50,20 nM
Cc1ccc(C(=O)N[C@H]2CC[C@@]3(O)[C@H]4Cc5ccc(O)c6c5[C@@]3(CCN4CC3CC3)[C@H]2O6)s1,OPRK1,"ligand displacement, radioligand",cell membranes,Ki,1.67 nM
CCCCCc1cc(O)c2c(c1)OC(C)(CCC=C(C)C)C=C2 (stereo not drawn),CNR1,"ligand displacement, radioligand",,Ki,6760 nM
O=C(N[C@H]1CC[C@@]2(O)[C@H]3Cc4ccc(O)c5c4[C@@]2(CCN3CC2CC2)[C@H]1O5)c1ccc(C(F)(F)F)s1,OPRK1,"ligand displacement, radioligand",cell membranes,Ki,2.47 nM
Brc1ccc2c(c1)C(c1ccccn1)=NCc1c(-c3cnco3)ncn1-2,OPRK1,"ligand displacement, radioligand",,Ki,2100 nM
CC[C@@](O)(c1ccc(F)c(Cl)c1)c1c2ccn(C3CC3)c(=O)c2nn1C,PFF0160c,"enzyme activity, inhibitor",,IC50,6.31 nM
COC(=O)[C@@H](NC(=O)c1nn(Cc2ccc(F)cc2)c2ccccc12)C(C)C,CNR1,"β-arrestin recruitment, agonist",,EC50,20 nM
CNC(=O)c1ccc(-c2cnn3ccc(C(=O)N(C)c4ccc(Cl)c(C(=O)OC)c4)cc23)cc1,"Serine/threonine-protein kinase WNK1 (WNK1, Homo sapiens, UniProt Q9H4A3)","enzyme activity, inhibitor",,IC50,> 30000 nM
NS(=O)(=O)c1ccc(C(=O)N[C@H]2CC[C@@]3(O)[C@H]4Cc5ccc(O)c6c5[C@@]3(CCN4CC3CC3)[C@H]2O6)s1,OPRK1,"ligand displacement, radioligand",cell membranes,Ki,3.93 nM
Cc1nn(C2CC2)c(=O)c2nn(C)c(Cc3ccc(C(F)(F)F)c(C#N)c3)c12,PFF0160c,"enzyme activity, inhibitor",,IC50,200 nM
COc1ccc(C(=O)N[C@H]2CC[C@@]3(O)[C@H]4Cc5ccc(O)c6c5[C@@]3(CCN4CC3CC3)[C@H]2O6)s1,OPRK1,"ligand displacement, radioligand",cell membranes,Ki,1.69 nM
O=C(N=Nc1c(O)n(CCCCCF)c2ccccc12)c1ccccc1,CNR1,"ligand displacement, radioligand",cell membranes,Ki,2240 nM
CC(=O)Nc1ccc(C(=O)N[C@H]2CC[C@@]3(O)[C@H]4Cc5ccc(O)c6c5[C@@]3(CCN4CC3CC3)[C@H]2O6)s1,OPRK1,"ligand displacement, radioligand",cell membranes,Ki,4.96 nM
Cn1nc2c(=O)n(C3CC3)cnc2c1[C@@](O)(c1cnc(C(F)(F)F)c(Cl)c1)C(F)(F)F,PFF0160c,"enzyme activity, inhibitor",,IC50,5010 nM
